Measurements reported in ChEMBL document CHEMBL2169781, “Discovery and biological evaluation of a novel class of dual microsomal prostaglandin E2 synthase-1/5-lipoxygenase inhibitors based on 2-[(4,6-diphenethoxypyrimidin-2-yl)thio]hexanoic acid” (J Med Chem, 2011).
Each block holds one compound with its values, some of them ahead of it. Calls of active or inactive are those of the source. The rule behind the calls is not given here.

Key:
[1] = test system: Radical scavenging activity; assay: Antioxidant activity assessed as DPPH radical scavenging activity at 100 uM; type: functional
In short: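 Non-enzymatic radical scavenging test: reduction of 1,1-diphenyl-2-picrylhydrazyl (DPPH) measured with test compound up to 100 μM; ascorbic acid and L-cysteine run as reference reductants.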

[2] = molecular target: T1, Polyunsaturated fatty acid lipoxygenase ALOX15 (Homo sapiens) (UniProt P16050); assay: Inhibition of 15-lipoxygenase in A23187-stimulated human PMNL assessed as reduction of 15(S)-H(P)ETE formation preincubated 15 mins by RP-HPLC analysis in presence of exogenous arachidonic acid
T1 sequence (whole entry): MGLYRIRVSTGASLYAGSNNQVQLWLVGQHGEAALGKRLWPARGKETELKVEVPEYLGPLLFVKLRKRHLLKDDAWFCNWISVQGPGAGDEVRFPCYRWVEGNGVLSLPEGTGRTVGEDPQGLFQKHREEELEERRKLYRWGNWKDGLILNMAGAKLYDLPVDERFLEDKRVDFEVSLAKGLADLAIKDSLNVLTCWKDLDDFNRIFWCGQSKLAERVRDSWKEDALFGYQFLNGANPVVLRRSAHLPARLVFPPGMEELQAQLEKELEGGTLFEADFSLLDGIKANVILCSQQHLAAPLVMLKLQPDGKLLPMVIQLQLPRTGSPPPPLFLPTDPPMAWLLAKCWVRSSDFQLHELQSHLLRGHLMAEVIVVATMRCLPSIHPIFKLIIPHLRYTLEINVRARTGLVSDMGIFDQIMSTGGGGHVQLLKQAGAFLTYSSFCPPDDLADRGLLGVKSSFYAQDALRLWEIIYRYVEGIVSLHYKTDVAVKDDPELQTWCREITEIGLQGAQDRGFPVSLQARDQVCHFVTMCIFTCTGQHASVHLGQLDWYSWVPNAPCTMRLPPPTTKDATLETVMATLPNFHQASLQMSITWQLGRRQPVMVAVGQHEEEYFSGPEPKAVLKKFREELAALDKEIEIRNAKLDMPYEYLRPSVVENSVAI
In short: (§1)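 Freshly isolated human PMNL (5 × 10⁶/mL in PBS pH 7.4 with 1 mg/mL glucose and 1 mM CaCl₂) preincubated with compound 15 min at 37 °C, then stimulated with 2.5 μM A23187 plus exogenous AA for 10 min at 37 °C. Stopped with methanol, PGB₁ added as internal standard, extracted, HPLC: 15(S)-H(p)ETE taken as 15-LO product, 12(S)-H(p)ETE as 12-LO product (platelet-type 12-LO from PMNL-adherent platelets).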

[3] = molecular target: T2, Polyunsaturated fatty acid lipoxygenase ALOX12 (Homo sapiens) (UniProt P18054); assay: Inhibition of 12-lipoxygenase in A23187-stimulated human PMNL assessed as reduction of 12(S)-H(P)ETE formation preincubated 15 mins by RP-HPLC analysis in presence of exogenous arachidonic acid; in short: as §1
T2 sequence (whole entry): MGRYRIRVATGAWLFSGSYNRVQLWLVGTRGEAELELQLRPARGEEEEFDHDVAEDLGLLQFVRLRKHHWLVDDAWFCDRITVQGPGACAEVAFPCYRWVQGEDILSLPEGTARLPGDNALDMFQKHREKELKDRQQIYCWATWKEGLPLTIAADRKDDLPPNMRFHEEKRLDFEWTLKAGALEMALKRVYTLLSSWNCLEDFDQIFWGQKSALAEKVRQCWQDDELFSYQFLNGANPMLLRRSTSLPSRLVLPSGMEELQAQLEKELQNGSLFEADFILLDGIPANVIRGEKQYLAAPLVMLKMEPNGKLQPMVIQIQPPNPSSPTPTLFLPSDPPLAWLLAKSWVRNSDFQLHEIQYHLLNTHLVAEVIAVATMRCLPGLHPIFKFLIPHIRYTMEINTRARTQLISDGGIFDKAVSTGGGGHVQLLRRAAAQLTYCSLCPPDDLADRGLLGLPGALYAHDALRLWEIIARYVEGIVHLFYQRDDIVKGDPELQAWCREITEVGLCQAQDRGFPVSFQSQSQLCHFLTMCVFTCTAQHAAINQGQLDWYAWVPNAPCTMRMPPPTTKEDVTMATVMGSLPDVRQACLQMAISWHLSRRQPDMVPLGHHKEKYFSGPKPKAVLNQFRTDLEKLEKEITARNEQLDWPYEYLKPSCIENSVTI

Prostaglandin E synthase = molecular target: T3, Prostaglandin E synthase (Homo sapiens, UniProt O14684); assay: Inhibition of mPGES-1 in human IL-1beta-stimulated A549 cell microsomes assessed as reduction of PGE2 formation from PGH2 after 15 mins by RP-HPLC analysis; parameters: species or system Microsome
T3 sequence (O14684 whole entry): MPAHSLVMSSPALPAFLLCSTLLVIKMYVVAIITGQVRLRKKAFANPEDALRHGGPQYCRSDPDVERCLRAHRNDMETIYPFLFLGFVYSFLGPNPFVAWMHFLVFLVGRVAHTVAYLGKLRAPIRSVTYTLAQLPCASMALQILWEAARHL
In short: (§2)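 A549 cells in DMEM with 2% FCS for 16 h, induced with IL-1β (1 ng/mL) for 72 h, homogenized. Microsomal pellet (174 000 × g) diluted in 0.1 M potassium phosphate pH 7.4 with 2.5 mM glutathione, given compound or DMSO for 15 min. PGH₂ added (20 μM final), 1 min at 4 °C, stopped with FeCl₂/citric acid. PGE₂ by SPE and RP-HPLC (UV 195 nm), 11β-PGE₂ internal standard. Tested up to 10 μM; IC₅₀ reported only above 50% inhibition at 10 μM.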

[4] = molecular target: T4, Polyunsaturated fatty acid 5-lipoxygenase (Homo sapiens, UniProt P09917); assay: Inhibition of human recombinant 5-lipoxygenase-mediated product formation from arachidonic acid after 5 to 10 mins by HPLC analysis
T4 sequence (P09917 whole entry): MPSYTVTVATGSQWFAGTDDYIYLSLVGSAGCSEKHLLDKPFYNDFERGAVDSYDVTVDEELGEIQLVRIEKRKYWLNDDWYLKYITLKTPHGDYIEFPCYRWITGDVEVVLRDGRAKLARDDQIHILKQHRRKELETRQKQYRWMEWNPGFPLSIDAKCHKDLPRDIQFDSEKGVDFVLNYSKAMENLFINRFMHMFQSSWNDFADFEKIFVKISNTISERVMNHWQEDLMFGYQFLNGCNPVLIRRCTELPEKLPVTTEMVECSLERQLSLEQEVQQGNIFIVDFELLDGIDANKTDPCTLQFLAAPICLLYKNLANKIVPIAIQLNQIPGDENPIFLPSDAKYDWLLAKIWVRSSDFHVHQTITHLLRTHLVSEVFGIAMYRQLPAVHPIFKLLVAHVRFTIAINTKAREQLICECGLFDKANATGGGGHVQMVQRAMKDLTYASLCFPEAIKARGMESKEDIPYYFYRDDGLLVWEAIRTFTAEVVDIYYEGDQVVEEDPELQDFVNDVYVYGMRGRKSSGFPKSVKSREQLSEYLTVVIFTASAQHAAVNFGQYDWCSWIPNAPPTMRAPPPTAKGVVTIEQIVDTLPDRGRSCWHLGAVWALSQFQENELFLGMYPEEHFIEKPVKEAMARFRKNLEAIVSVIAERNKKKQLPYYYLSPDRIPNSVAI
In short: (§3)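 Human 5-LO expressed in E. coli BL21 (pT3-5LO) at 37 °C, purified and used at once. Enzyme (0.5 μg/mL in PBS/EDTA with 1 mM ATP) preincubated with compound 5–10 min at 4 °C, prewarmed 30 s at 37 °C, started with 2 mM CaCl₂ + 20 μM AA (±1 μM 13(S)-HpODE), 10 min at 37 °C, stopped with cold methanol, products by HPLC.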

[5] = molecular target: T1, Polyunsaturated fatty acid lipoxygenase ALOX15 (Homo sapiens); assay: Inhibition of 15-lipoxygenase in A23187-stimulated human PMNL assessed as reduction of 15(S)-H(P)ETE formation up to 10 uM preincubated 15 mins by RP-HPLC analysis in presence of exogenous arachidonic acid; in short: as §1
[6] = molecular target: T2, Polyunsaturated fatty acid lipoxygenase ALOX12 (Homo sapiens); assay: Inhibition of 12-lipoxygenase in A23187-stimulated human PMNL assessed as reduction of 12(S)-H(P)ETE formation up to 10 uM preincubated 15 mins by RP-HPLC analysis in presence of exogenous arachidonic acid; in short: as §1
[7] = molecular target: T4, Polyunsaturated fatty acid 5-lipoxygenase; assay: Inhibition of 5-lipoxygenase in human PMNL S100 supernatant assessed as inhibition of enzyme product formation preincubated for 5 to 10 mins before arachidonic acid addition by HPLC analysis
In short: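 PMNL (5 × 10⁶/mL in PBS/1 mM EDTA) sonicated, centrifuged 100 000 × g for 1 h at 4 °C. S100 diluted in PBS/EDTA with 1 mM ATP, ±1 mM DTT, and preincubated with compound or 0.3% DMSO 5–10 min at 4 °C. Prewarmed 30 s at 37 °C, started with 2 mM CaCl₂ + 20 μM AA, 10 min at 37 °C, stopped with cold methanol, 5-LO products by HPLC.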

[8] = molecular target: T4, Polyunsaturated fatty acid 5-lipoxygenase; assay: Inhibition of 5-lipoxygenase-mediated 5(S)-H(p)ETE formation in fMLP-stimulated human PMNL incubated 10 mins prior to fMLP challenge
[9] = molecular target: T5, Polyunsaturated fatty acid 5-lipoxygenase (Homo sapiens) (UniProt P09917); assay: Inhibition of human recombinant 5-lipoxygenase-mediated product formation from arachidonic acid assessed as remaining activity at 1 uM after 5 to 10 mins by HPLC analysis; in short: as §3
T5 sequence (whole entry): T4 sequence (P09917 whole entry)

[10] = molecular target: T6, Prostaglandin E synthase (Homo sapiens) (UniProt O14684); assay: Inhibition of mPGES-1 in human IL-1beta-stimulated A549 cell microsomes assessed as residual activity by measuring reduction of PGE2 formation from PGH2 at 10 uM after 15 mins by RP-HPLC analysis; details: Microsome; in short: as §2
T6 sequence (whole entry): T3 sequence (O14684 whole entry)

[11] = molecular target: T5, Polyunsaturated fatty acid 5-lipoxygenase (Homo sapiens); assay: Inhibition of human recombinant 5-lipoxygenase-mediated product formation from arachidonic acid assessed as remaining activity at 10 uM after 5 to 10 mins by HPLC analysis; in short: as §3
[12] = Cytotoxicity in human polymorphonuclear leukocytes assessed as cell viability at 10 uM after 30 mins by MTT assay
[13] = molecular target: T4, Polyunsaturated fatty acid 5-lipoxygenase; assay: Inhibition of 5-lipoxygenase-mediated 5(S)-H(p)ETE formation in A23187-stimulated human PMNL incubated 10 mins prior to A23187 challenge
[14] = molecular target: Prostaglandin G/H synthase 1 (Ovis aries) (UniProt P05979); assay: Inhibition of ovine COX-1 mediated formation of 12-HHT from arachidonic acid assessed as remaining activity at 10 uM after 5 mins by HPLC analysis
[15] = molecular target: Prostaglandin G/H synthase 2 (Homo sapiens) (UniProt P35354); assay: Inhibition of human recombinant COX-2 mediated formation of 12-HHT from arachidonic acid assessed as remaining activity at 10 uM after 5 mins by HPLC analysis
[16] = molecular target: T5, Polyunsaturated fatty acid 5-lipoxygenase (Homo sapiens); assay: Selectivity ratio of IC50 for human recombinant 5-lipoxygenase in cell-free system to IC50 for 5-lipoxygenase-mediated 5(S)-H(p)ETE formation in A23187-stimulated PMNL

SMILES: N[C@@H](CS)C(=O)O
- Activity [1]: Active

SMILES: Cc1ccc(-c2cc(C(F)(F)F)nn2-c2ccc(S(N)(=O)=O)cc2)cc1
- inhibition [2]: inactive
- inhibition [3]: inactive

SMILES: O=C1O[C@H]([C@@H](O)CO)C(O)=C1O
- Activity [1]: Active

SMILES: CC(C)c1ccc2c(c1)c(SC(C)(C)C)c(CC(C)(C)C(=O)O)n2Cc1ccc(Cl)cc1
- inhibition [9]: inactive

Continued, in another order:

- IC50 (Prostaglandin E synthase): 2 µM
- IC50 [4]: 2.8 µM
- inhibition [5]: inactive
- inhibition [6]: inactive
- IC50 [7]: 12.5 µM
- IC50 [8]: 0.4 µM
SMILES: CCCCCCC(Sc1nc(OCCc2ccccc2)cc(OCCc2ccccc2)n1)C(=O)O (stereo unspecified)
- Activity [1]: inactive

- IC50 (Prostaglandin E synthase): > 10 µM
- Activity [10]: 74%
- IC50 [4]: 10 µM
- Activity [11]: 55.5%
- IC50 [13]: 0.4 µM
- Activity [14]: 92.3%
- Activity [15]: 106%
- Ratio IC50 [16]: > 20
SMILES: CCCC/C(=C\c1cc(OCCC2CCCCC2)ccc1OCc1ccc(C(F)(F)F)cc1)C(=O)O
- Activity [12]: Non-toxic
